Source: PubChem
Sampled rows, rich in hits. Any-hit rate of the full collection: about 2.8%.
PAFAH2 FP inh: PAFAH2 enzyme inhibitors, primary screen, biochemical, fluorescence polarization, human; Platelet-activating factor acetylhydrolase 2, cytoplasmic (Homo sapiens), Q99487; recombinant PAFAH2, FP-rhodamine activity probe; AID 492956, 2010; inhibition, % at 3.39 µM; 0.99% of 340,000 active;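 active = inhibition above the mean over all tested compounds plus 3 SD, cut at about 30% in these data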;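 also: inhibitors block probe labeling of enzyme so polarization drops; 0% = enzyme with DMSO and 100% = wells lacking PAFAH2 protein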
ARFGAP1 inhibitor: inhibitors of rat ARFGAP1 GAP activity, primary screen, biochemical, fluorescence polarization, GDP tracer. ADP-ribosylation factor GTPase-activating protein 1 (Rattus norvegicus), Q62848. Arfgap1-stimulated ARF1 GTP hydrolysis, GDP FP detection. inhibition, % at 16.5 µM. 0.26% of 360,000 active. AID 651572, 2012;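 active = inhibition above a per-plate limit, mean inhibition of low control wells plus 3 SD, cut at about 25% in these data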;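 also: 0% = DMSO wells with enzyme and 100% = wells lacking Arfgap1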
Target sequence (Q62848 1-136 limits assumed): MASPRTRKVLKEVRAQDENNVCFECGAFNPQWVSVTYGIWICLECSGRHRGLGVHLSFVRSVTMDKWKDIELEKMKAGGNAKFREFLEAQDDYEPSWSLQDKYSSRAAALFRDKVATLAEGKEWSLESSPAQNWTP
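material = rat Arfgap1 catalytic domain, aa 1-136 | also added = human ARF1(Δ1-17)-GTP substrate | compound dosing = one concentration, 16.5 µM, DMSO 1.26% | times = GTP hydrolysis reaction 2 h at 25 °C | measured by = FP, GDP Alexa 633 tracer displaced from anti-GDP antibody, 620/688 nm | evaluation = percent inhibition of Arfgap1-stimulated GTP hydrolysis | replication = single well per compound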
PAFAH1B3 inh: PAFAH1B3 enzyme inhibitors, primary screen, biochemical, fluorescence polarization, human | Platelet-activating factor acetylhydrolase IB subunit alpha1 (Homo sapiens), Q15102 | recombinant PAFAH1B3, FP-rhodamine probe | inhibition, % at 3.39 µM | 0.28% of 340,000 active | AID 492972, 2010;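 active = inhibition above the screen-wide average of all tested compounds plus 3 SD, cut at about 25% in these data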;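 also: 0% = enzyme with DMSO only and 100% = wells lacking PAFAH1B3 protein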
Target sequence (Q15102 whole entry, looked up): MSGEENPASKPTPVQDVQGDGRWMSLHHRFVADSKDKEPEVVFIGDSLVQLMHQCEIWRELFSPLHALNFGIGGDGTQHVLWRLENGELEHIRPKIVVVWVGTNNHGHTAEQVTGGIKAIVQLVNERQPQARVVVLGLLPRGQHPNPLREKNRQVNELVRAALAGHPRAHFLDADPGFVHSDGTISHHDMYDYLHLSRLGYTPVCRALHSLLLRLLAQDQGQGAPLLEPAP
ASAP1 GAP inh: inhibitors of human ASAP1 ArfGAP activity, primary screen, biochemical, fluorescence polarization | Arf-GAP with SH3 domain, ANK repeat and PH domain-containing protein 1 (Homo sapiens), … | ASAP1-stimulated ARF1 GTP hydrolysis, GDP FP detection | inhibition, % at 16.5 µM | 0.19% of 360,000 active; in the data active = inhibition above about 25%;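 also: 0% = vehicle with enzyme and substrate and 100% = no enzyme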
pPAFAH inh: pPAFAH enzyme inhibitors, primary screen, biochemical, fluorescence polarization, human; inhibition, % at 3.39 µM; Platelet-activating factor acetylhydrolase (Homo sapiens), Q13093; recombinant pPAFAH, FP-rhodamine probe fluorescence polarization; AID 463082, 2010; 1.5% of 330,000 active;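 active = inhibition above the mean inhibition across the screen plus 3 SD, cut at about 25% in these data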;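 also: inhibitors block binding of the rhodamine activity-based probe so polarization drops; 0% = enzyme with DMSO and 100% = wells lacking pPAFAH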
PAFAH1B2 inh: PAFAH1B2 enzyme inhibitors, primary screen, biochemical, fluorescence polarization, human; Platelet-activating factor acetylhydrolase IB subunit alpha2 (Homo sapiens), P68402; recombinant PAFAH1B2, FP-rhodamine activity probe; inhibition, % at 3.39 µM; 1.2% of 340,000 active; AID 492953, 2010;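 active = inhibition above the mean of all tested compounds plus 3 SD, cut at about 24% in these data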;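 also: 0% = enzyme with DMSO and 100% = wells lacking PAFAH1B2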
Target sequence (P68402 whole entry, looked up): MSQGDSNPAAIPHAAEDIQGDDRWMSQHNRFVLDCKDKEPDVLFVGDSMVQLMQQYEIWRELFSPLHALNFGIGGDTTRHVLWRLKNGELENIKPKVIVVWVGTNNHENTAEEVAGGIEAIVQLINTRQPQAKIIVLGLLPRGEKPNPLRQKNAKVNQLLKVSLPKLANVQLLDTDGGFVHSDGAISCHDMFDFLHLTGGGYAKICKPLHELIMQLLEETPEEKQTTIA
PAFAH2 FP conf: PAFAH2 enzyme inhibitors, confirmation, biochemical, fluorescence polarization, human. 65% of 2,300 active. shares compounds with PAFAH2 FP inh. inhibition, % at 3.39 µM. AID 493030, 2011. recombinant PAFAH2, FP-rhodamine activity probe;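 active = mean inhibition over three repeats above a set limit taken from the earlier primary screen, cut at about 30% in these data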;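 also: inhibitor blocks binding of rhodamine activity probe so polarization falls; 0% = enzyme with DMSO and 100% = wells lacking PAFAH2 protein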
* = called active by the depositor; . = no result shown.

SMILES	PAFAH2 FP inh	ARFGAP1 inhibitor	PAFAH1B3 inh	ASAP1 GAP inh	pPAFAH inh	PAFAH1B2 inh	PAFAH2 FP conf
CC(C)(C)CNC(=O)C1(C)CCN1C(=O)Cc1ccc(-c2ccccc2)cc1 (centres undefined)	.	-19.6	.	-5.8	.	.	.
Nc1[nH]c(C(=O)c2ccccc2)c(-c2ccccc2C(F)(F)F)c1C(=O)NCc1cccc2ccccc12	.	6.8	.	-1.7	.	.	.
COc1ccc(N2C(=O)C3[C@@H](C2=O)C2(Cl)C(Cl)=C(Cl)C3(Cl)C2(OC)OC)cc1 (some centres undefined)	32.6*	-2.7	-0.5	6.5	4.0	4.1	31.3*
COc1cccc(NC(=O)COC(=O)c2ccccc2C(=O)N(C)c2ccccc2)c1	71.2*	-8.8	3.0	1.9	3.6	0.1	69.0*
CCCCNC(=O)c1onc(CSc2ccccc2C)c1C(=O)O	30.1*	4.7	8.1	-3.6	4.3	11.9	35.2*
COC(=O)c1ccc(Cn2cnc3cnccc32)cc1	1.7	-7.7	6.3	-1.4	5.7	-0.3	.
COc1ccc2oc(C(=O)OCC(=O)NC3(C#N)CCCC3)c(C)c2c1	52.8*	16.7	1.9	-6.7	7.7	-2.6	38.5*
CN(C)S(=O)(=O)c1cc(NC(=O)COC(=O)/C=C/c2ccco2)ccc1Cl	58.2*	3.3	-0.5	15.2	6.7	-9.0	70.3*
O=C(COC(=O)/C=C/c1ccco1)Nc1ccccc1	85.3*	-11.1	7.9	1.3	10.2	2.8	83.0*
Cc1ccc(NC(=O)COC(=O)/C=C/c2cccs2)c(C)c1	55.6*	2.4	11.6	-5.4	7.0	2.1	41.6*
CCN(c1ccc(NC(=O)COC(=O)/C=C/c2ccco2)cc1)C(C)C	23.1	8.3	15.3	-21.2	10.1	5.9	.
Cc1cc(=O)n2[nH]c(SCc3ccccc3Cl)nc2n1	40.4*	-6.8	6.3	10.4	20.8	4.5	27.7
COc1ccc(C(=O)OCC(=O)Nc2c(C)cccc2C)c(OC)c1OC	52.2*	-5.3	4.1	1.2	2.2	2.3	42.9*
Cn1c(CCCOc2ccc(Cl)cc2Cl)nnc1SCC(=O)Nc1cccc(F)c1	-1.9	-6.5	-2.3	-7.5	8.7	1.9	.
COc1cc(N)c(Cl)cc1C(=O)OCC(=O)N1CCc2ccccc21	33.4*	15.5	-0.5	10.6	2.4	2.6	18.4
O=C(CCc1ccccc1)Nc1ccccc1C(=O)NCc1ccco1	29.7*	8.7	5.2	-3.6	5.4	1.9	29.9*
Cc1ccc(-c2csc(/C(C#N)=C(\O)CCl)n2)cc1	33.5*	-9.9	0.1	0.2	.	-3.6	31.1*
Cn1c(=O)c2c(ncn2CC(=O)OCC(=O)c2ccc(F)c(F)c2)n(C)c1=O	-1.0	5.9	18.2	18.1	3.5	1.7	.
COc1cccc(/C=C/C(=O)OCC(=O)Nc2ccc(Cl)c(S(=O)(=O)N(C)C)c2)c1	67.5*	6.6	-0.9	14.3	2.5	-2.2	69.2*
Cc1ccc2[nH]c3ccccc3c(=O)c2c1	-7.8	-1.6	12.8	-4.7	-2.6	1.9	.
CCc1cccc(CC)c1NC(=O)COC(=O)c1ccc(F)c(S(=O)(=O)N(CC)CC)c1	29.8*	6.1	8.2	-4.1	17.4	3.8	25.6
CC(C)(C)OC(=O)C[C@H]1C/C=C\C[C@@H](CC(=O)NCCO)C(=O)N2CCC[C@H]2COC1=O	8.6	5.7	4.2	-8.9	1.1	2.7	.
O=C(COC(=O)/C=C/c1ccccc1[N+](=O)[O-])NC1CC1	36.1*	3.3	-4.1	-7.1	20.0	6.7	22.5
CS/C(N)=N/N=C/c1cc(Br)cc(Br)c1O	63.3*	10.8	2.0	-1.8	18.1	6.2	43.4*
COc1ccc(-c2cc(NC=O)c3ncc(-c4cccc(C(=O)NCCN(C)C)c4)n3c2)cn1	.	14.5	.	-8.8	.	.	.
SMILES	PAFAH2 FP inh	ARFGAP1 inhibitor	PAFAH1B3 inh	ASAP1 GAP inh	pPAFAH inh	PAFAH1B2 inh	PAFAH2 FP conf
CCOc1ccc(C(=O)OCC(=O)NCCCc2ccccc2)cc1	54.8*	-10.6	-2.3	-3.3	12.9	0.9	35.0*
CCCc1cc(-c2n[nH]c(C)c2-c2ccc(C(=O)OCC)o2)c(O)cc1O	0.4	19.5	6.7	22.4	7.2	1.2	.
Cc1nc2nc(N)nc(OCc3ccccc3)c2nc1C	.	-2.7	.	0.6	9.0	.	.
COc1cc(OC)c(NS(=O)(=O)c2ccc3c(c2)NC(=O)CO3)cc1Cl	-1.6	-14.2	-1.9	2.6	6.0	2.2	.
N#Cc1c(C(F)(F)F)cc(=O)n2c1[nH]c1ccccc12	7.3	-9.0	19.1	-17.2	.	5.5	.
COc1ccccc1NC(=O)COC(=O)c1cc2c(s1)CCC2	54.4*	-17.8	0.6	-6.9	.	0.6	38.5*
CCOc1ccc(C(=O)N2CCCN(C(=O)c3ccc(OCC)cc3)CC2)cc1	3.2	4.7	8.5	4.1	0.2	-3.9	.
CC1CCCCC1NC(=O)COC(=O)/C=C/c1ccc2c(c1)OCO2 (centres undefined)	78.7*	-5.1	4.8	1.8	11.7	6.0	84.0*
Cc1ccc(/C=N/NC(=O)c2ccc(Cn3cc([N+](=O)[O-])cn3)o2)cc1	-8.5	2.5	2.4	-0.2	1.5	2.0	.
CCN(CC)C(=O)C1=C(C)N(CCC2=CCCCC2)C(=O)C(CC(=O)NCc2cccs2)C1 (centres undefined)	.	4.1	.	-3.1	.	.	.
CC(=O)OCC1=C(C(=O)O)N2C(=O)C(NC(=O)c3ccc(COc4c(C)cccc4Cl)o3)C2SC1 (centres undefined)	42.6*	-4.6	-2.3	5.2	15.3	-4.6	41.5*
O=S(=O)(NN1CCOCC1)c1ccc(Cl)s1	0.9	0.4	6.1	-7.9	-8.3	0.8	.
COc1cc(/C=C/C(=O)OCC(=O)N2CCCc3ccccc32)ccc1OCC#N	40.2*	-1.4	0.4	8.4	1.7	-3.0	19.5
O=C(COC(=O)c1ccco1)Nc1cccc(S(=O)(=O)N2CCCCC2)c1	48.5*	2.5	-1.0	12.0	-1.7	5.1	40.8*
C=C(C)C(O)Cc1c(OC)ccc(C(=O)/C=C/c2ccc(O)cc2)c1O (centres undefined)	-1.2	14.5	-7.2	5.6	4.8	0.0	.
